In ChEMBL document CHEMBL5154945, “Discovery and Optimization of Pyrrolopyrimidine Derivatives as Selective Disruptors of the Perinucleolar Compartment, a Marker of Tumor Progression toward Metastasis” (J Med Chem, 2022):

Experiments:
SN12C = assay: Anticancer activity against human SN12C cells assessed as cell growth inhibition; assay type: functional, cell-based; settings: dose 1-100 µM, DDE = dose-dependent effect
SF-539 = assay: Anticancer activity against human SF-539 cells assessed as cell growth inhibition; assay type: functional, cell-based; settings: dose 1-100 µM, DDE = dose-dependent effect
SK-MEL-2 = assay: Anticancer activity against human SK-MEL-2 cells assessed as cell growth inhibition; assay type: functional, cell-based; settings: dose 1-100 µM, DDE = dose-dependent effect
UACC-62 = assay: Anticancer activity against human UACC-62 cells assessed as cell growth inhibition; assay type: functional, cell-based; settings: dose 1-100 µM, DDE = dose-dependent effect
HCC 2998 = assay: Anticancer activity against human HCC 2998 cells assessed as cell growth inhibition; assay type: functional, cell-based; settings: dose 1-100 µM, DDE = dose-dependent effect
HCT-116 = assay: Anticancer activity against human HCT-116 cells assessed as cell growth inhibition; assay type: functional, cell-based; settings: dose 1-100 µM, DDE = dose-dependent effect
Malme-3M = assay: Anticancer activity against human Malme-3M cells assessed as cell growth inhibition; assay type: functional, cell-based; settings: dose 1-100 µM, DDE = dose-dependent effect
SNB-75 = assay: Anticancer activity against human SNB-75 cells assessed as cell growth inhibition; assay type: functional, cell-based; settings: dose 1-100 µM, DDE = dose-dependent effect
NCI-H23 = assay: Anticancer activity against human NCI-H23 cells assessed as cell growth inhibition; assay type: functional, cell-based; settings: dose 1-100 µM, DDE = dose-dependent effect
OVCAR-4 = assay: Anticancer activity against human OVCAR-4 cells assessed as cell growth inhibition; assay type: functional, cell-based; settings: dose 1-100 µM, DDE = dose-dependent effect
MDA-MB-435 = assay: Anticancer activity against human MDA-MB-435 cells assessed as cell growth inhibition; assay type: functional, cell-based; settings: dose 1-100 µM, DDE = dose-dependent effect
HOP-62 = assay: Anticancer activity against human HOP-62 cells assessed as cell growth inhibition; assay type: functional, cell-based; settings: dose 1-100 µM, DDE = dose-dependent effect
PC-3M [1] = assay: Antiproliferative activity against human PC-3M cells expressing PTB/GFP fusion protein assessed as reduction of nucleolar volume at 1 to 30 uM measured after 24 hrs by Nucleolar-id Green Detection based confocal microscopic analysis; assay type: functional, cell-based; settings: dose 1-30 µM, DDE = dose-dependent effect
Method in brief: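 PC-3M cells grown in RPMI 1640 with 10% FBS and penicillin/streptomycin, trypsinized at 70% confluence, and seeded at 2×10^5 cells/mL overnight at 37 °C, 5% CO₂. Medium replaced with compound or 1% DMSO for 24 h. Nucleoli stained with Nucleolar-ID Green and nuclei with Hoechst 33342, then imaged by confocal microscopy. Bright green objects in three images per condition normalized to nuclei count; vehicle set to 100.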

PC-3 = assay: Anticancer activity against human PC-3 cells assessed as cell growth inhibition; assay type: functional, cell-based; settings: dose 1-100 µM, DDE = dose-dependent effect
NCI-H460 = assay: Anticancer activity against human NCI-H460 cells assessed as cell growth inhibition; assay type: functional, cell-based; settings: dose 1-100 µM, DDE = dose-dependent effect
K562 = assay: Anticancer activity against human K562 cells assessed as cell growth inhibition; assay type: functional, cell-based; settings: dose 1-100 µM, DDE = dose-dependent effect
A498 = assay: Anticancer activity against human A498 cells assessed as cell growth inhibition; assay type: functional, cell-based; settings: dose 1-100 µM, DDE = dose-dependent effect
Hs-578T = assay: Anticancer activity against human Hs-578T cells assessed as cell growth inhibition; assay type: functional, cell-based; settings: dose 1-100 µM, DDE = dose-dependent effect
CAKI-1 = assay: Anticancer activity against human CAKI-1 cells assessed as cell growth inhibition; assay type: functional, cell-based; settings: dose 1-100 µM, DDE = dose-dependent effect
BT-549 = assay: Anticancer activity against human BT-549 cells assessed as cell growth inhibition; assay type: functional, cell-based; settings: dose 1-100 µM, DDE = dose-dependent effect
A549 = assay: Anticancer activity against human A549 cells assessed as cell growth inhibition; assay type: functional, cell-based; settings: dose 1-100 µM, DDE = dose-dependent effect
T47D = assay: Anticancer activity against human T47D cells assessed as cell growth inhibition; assay type: functional, cell-based; settings: dose 1-100 µM, DDE = dose-dependent effect
IGROV-1 = assay: Anticancer activity against human IGROV-1 cells assessed as cell growth inhibition; assay type: functional, cell-based; settings: dose 1-100 µM, DDE = dose-dependent effect
SR = assay: Anticancer activity against human SR cells assessed as cell growth inhibition; assay type: functional, cell-based; settings: dose 1-100 µM, DDE = dose-dependent effect
RPMI-8226 = assay: Anticancer activity against human RPMI-8226 cells assessed as cell growth inhibition; assay type: functional, cell-based; settings: dose 1-100 µM, DDE = dose-dependent effect
SK-MEL-5 = assay: Anticancer activity against human SK-MEL-5 cells assessed as cell growth inhibition; assay type: functional, cell-based; settings: dose 1-100 µM, DDE = dose-dependent effect
SNB-19 = assay: Anticancer activity against human SNB-19 cells assessed as cell growth inhibition; assay type: functional, cell-based; settings: dose 1-100 µM, DDE = dose-dependent effect
UACC-257 = assay: Anticancer activity against human UACC-257 cells assessed as cell growth inhibition; assay type: functional, cell-based; settings: dose 1-100 µM, DDE = dose-dependent effect
HCT-15 = assay: Anticancer activity against human HCT-15 cells assessed as cell growth inhibition; assay type: functional, cell-based; settings: dose 1-100 µM, DDE = dose-dependent effect
SK-MEL-28 = assay: Anticancer activity against human SK-MEL-28 cells assessed as cell growth inhibition; assay type: functional, cell-based; settings: dose 1-100 µM, DDE = dose-dependent effect
NCI/ADR-RES = assay: Anticancer activity against human NCI/ADR-RES cells assessed as cell growth inhibition; assay type: functional, cell-based; settings: dose 1-100 µM, DDE = dose-dependent effect
MCF7 = assay: Anticancer activity against human MCF7 cells assessed as cell growth inhibition; assay type: functional, cell-based; settings: dose 1-100 µM, DDE = dose-dependent effect
MDA-MB-231 = assay: Anticancer activity against human MDA-MB-231 cells assessed as cell growth inhibition; assay type: functional, cell-based; settings: dose 1-100 µM, DDE = dose-dependent effect
SF-295 = assay: Anticancer activity against human SF-295 cells assessed as cell growth inhibition; assay type: functional, cell-based; settings: dose 1-100 µM, DDE = dose-dependent effect
OVCAR-8 = assay: Anticancer activity against human OVCAR-8 cells assessed as cell growth inhibition; assay type: functional, cell-based; settings: dose 1-100 µM, DDE = dose-dependent effect
MDA-MB-468 = assay: Anticancer activity against human MDA-MB-468 cells assessed as cell growth inhibition; assay type: functional, cell-based; settings: dose 1-100 µM, DDE = dose-dependent effect
ACHN = assay: Anticancer activity against human ACHN cells assessed as cell growth inhibition; assay type: functional, cell-based; settings: dose 1-100 µM, DDE = dose-dependent effect
U-251 = assay: Anticancer activity against human U-251 cells assessed as cell growth inhibition; assay type: functional, cell-based; settings: dose 1-100 µM, DDE = dose-dependent effect
OVCAR-3 = assay: Anticancer activity against human OVCAR-3 cells assessed as cell growth inhibition; assay type: functional, cell-based; settings: dose 1-100 µM, DDE = dose-dependent effect
KM12 = assay: Anticancer activity against human KM12 cells assessed as cell growth inhibition; assay type: functional, cell-based; settings: dose 1-100 µM, DDE = dose-dependent effect
MOLT-4 = assay: Anticancer activity against human MOLT-4 cells assessed as cell growth inhibition; assay type: functional, cell-based; settings: dose 1-100 µM, DDE = dose-dependent effect
LOX IMVI = assay: Anticancer activity against human LOX IMVI cells assessed as cell growth inhibition; assay type: functional, cell-based; settings: dose 1-100 µM, DDE = dose-dependent effect
PC-3M [2] = assay: Cytotoxicity against human PC-3M cells expressing PTB/GFP fusion protein assessed as reduction in ATP level at 20 uM and measured after 24 to 48 hrs by ATPlite luminescence assay; assay type: toxicity, cell-based; settings: time 24-48 hrs
RXF 393 = assay: Anticancer activity against human RXF 393 cells assessed as cell growth inhibition; assay type: functional, cell-based; settings: dose 1-100 µM, DDE = dose-dependent effect
CCRF-CEM = assay: Anticancer activity against human CCRF-CEM cells assessed as cell growth inhibition; assay type: functional, cell-based; settings: dose 1-100 µM, DDE = dose-dependent effect
NCI-H226 = assay: Anticancer activity against human NCI-H226 cells assessed as cell growth inhibition; assay type: functional, cell-based; settings: dose 1-100 µM, DDE = dose-dependent effect
PC-3M [3] = assay: Antiproliferative activity against human PC-3M cells expressing PTB/GFP fusion protein assessed as cell growth inhibition at < 100 nM and measured every four hrs for 130 hrs by IncuCyte zoom live cell analysis; assay type: functional, cell-based; settings: DDE = dose-dependent effect
Method in brief: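 PC3M cells stably expressing GFP-PTB, grown in DMEM with 10% FBS and 1% penicillin/streptomycin, seeded at 1.25×10^4 cells/ml in 384-well plates and left overnight at 37 °C, 5% CO2. Compound added in DMEM to give 11 final concentrations from 10 nM to 20 μM. Brightfield images were taken every 4 h for about 130 h and scored as percent confluence.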

OVCAR-5 = assay: Anticancer activity against human OVCAR-5 cells assessed as cell growth inhibition; assay type: functional, cell-based; settings: dose 1-100 µM, DDE = dose-dependent effect
SW-620 = assay: Anticancer activity against human SW-620 cells assessed as cell growth inhibition; assay type: functional, cell-based; settings: dose 1-100 µM, DDE = dose-dependent effect
UO-31 = assay: Anticancer activity against human UO-31 cells assessed as cell growth inhibition; assay type: functional, cell-based; settings: dose 1-100 µM, DDE = dose-dependent effect
COLO 205 = assay: Anticancer activity against human COLO 205 cells assessed as cell growth inhibition; assay type: functional, cell-based; settings: dose 1-100 µM, DDE = dose-dependent effect
786-0 = assay: Anticancer activity against human 786-0 cells assessed as cell growth inhibition; assay type: functional, cell-based; settings: dose 1-100 µM, DDE = dose-dependent effect
HT-29 = assay: Anticancer activity against human HT-29 cells assessed as cell growth inhibition; assay type: functional, cell-based; settings: dose 1-100 µM, DDE = dose-dependent effect
SK-OV-3 = assay: Anticancer activity against human SK-OV-3 cells assessed as cell growth inhibition; assay type: functional, cell-based; settings: dose 1-100 µM, DDE = dose-dependent effect
NCI-H322M = assay: Anticancer activity against human NCI-H322M cells assessed as cell growth inhibition; assay type: functional, cell-based; settings: dose 1-100 µM, DDE = dose-dependent effect
SF-268 = assay: Anticancer activity against human SF-268 cells assessed as cell growth inhibition; assay type: functional, cell-based; settings: dose 1-100 µM, DDE = dose-dependent effect
TK-10 = assay: Anticancer activity against human TK-10 cells assessed as cell growth inhibition; assay type: functional, cell-based; settings: dose 1-100 µM, DDE = dose-dependent effect
HL-60(TB) = assay: Anticancer activity against human HL-60(TB) cells assessed as cell growth inhibition; assay type: functional, cell-based; settings: dose 1-100 µM, DDE = dose-dependent effect
DU-145 = assay: Anticancer activity against human DU-145 cells assessed as cell growth inhibition; assay type: functional, cell-based; settings: dose 1-100 µM, DDE = dose-dependent effect
NCI-H522 = assay: Anticancer activity against human NCI-H522 cells assessed as cell growth inhibition; assay type: functional, cell-based; settings: dose 1-100 µM, DDE = dose-dependent effect
EKVX = assay: Anticancer activity against human EKVX cells assessed as cell growth inhibition; assay type: functional, cell-based; settings: dose 1-100 µM, DDE = dose-dependent effect
M14 = assay: Anticancer activity against human M14 cells assessed as cell growth inhibition; assay type: functional, cell-based; settings: dose 1-100 µM, DDE = dose-dependent effect

N=c1c2c(-c3ccccc3)c(-c3ccccc3)n(Cc3ccccc3)c2ncn1CCCO
Activity (SN12C): Dde
Activity (SF-539): Dde
Activity (SK-MEL-2): Dde
Activity (UACC-62): Dde
Activity (HCC 2998): Dde
Activity (HCT-116): Dde
Activity (Malme-3M): Dde
Activity (SNB-75): Dde
Activity (NCI-H23): Dde
Activity (OVCAR-4): Dde
Activity (MDA-MB-435): Dde
Activity (HOP-62): Dde
Activity (PC-3M [1]): Dde
Activity (PC-3): Dde
Activity (NCI-H460): Dde
Activity (K562): Dde
Activity (A498): Dde
Activity (Hs-578T): Dde
Activity (CAKI-1): Dde
Activity (BT-549): Dde
Activity (A549): Dde
Activity (T47D): Dde
Activity (IGROV-1): Dde
Activity (SR): Dde
Activity (RPMI-8226): Dde
Activity (SK-MEL-5): Dde
Activity (SNB-19): Dde
Activity (UACC-257): Dde
Activity (HCT-15): Dde
Activity (SK-MEL-28): Dde
Activity (NCI/ADR-RES): Dde
Activity (MCF7): Dde
Activity (MDA-MB-231): Dde
Activity (SF-295): Dde
Activity (OVCAR-8): Dde
Activity (MDA-MB-468): Dde
Activity (ACHN): Dde
Activity (U-251): Dde
Activity (OVCAR-3): Dde
Activity (KM12): Dde
Activity (MOLT-4): Dde
Activity (LOX IMVI): Dde
Activity (PC-3M [2]): Toxic
Activity (RXF 393): Dde
Activity (CCRF-CEM): Dde
Activity (NCI-H226): Dde
Activity (PC-3M [3]): Dde
Activity (OVCAR-5): Dde
Activity (SW-620): Dde
Activity (UO-31): Dde
Activity (COLO 205): Dde
Activity (786-0): Dde
Activity (HT-29): Dde
Activity (SK-OV-3): Dde
Activity (NCI-H322M): Dde
Activity (SF-268): Dde
Activity (TK-10): Dde
Activity (HL-60(TB)): Dde
Activity (DU-145): Dde
Activity (NCI-H522): Dde
Activity (EKVX): Dde
Activity (M14): Dde
